Reference: ChEMBL document CHEMBL1208767, “Synthesis and structure-activity relationship of N-(3-azabicyclo[3.1.0]hex-6-ylmethyl)-5-(2-pyridinyl)-1,3-thiazol-2-amines derivatives as NPY Y5 antagonists” (Bioorg Med Chem Lett, 2010)
≈ marks a conversion by molar mass, not a printed value.

Legend:
[1] = molecular target: T1, Neuropeptide Y receptor type 5 (Homo sapiens, UniProt Q15761); assay: Antagonist activity at human NPY Y5 receptor expressed in HEK293 cells assessed as inhibition of calcium level by FLIPR assay; format: functional, cell-based
T1 sequence (Q15761 whole entry): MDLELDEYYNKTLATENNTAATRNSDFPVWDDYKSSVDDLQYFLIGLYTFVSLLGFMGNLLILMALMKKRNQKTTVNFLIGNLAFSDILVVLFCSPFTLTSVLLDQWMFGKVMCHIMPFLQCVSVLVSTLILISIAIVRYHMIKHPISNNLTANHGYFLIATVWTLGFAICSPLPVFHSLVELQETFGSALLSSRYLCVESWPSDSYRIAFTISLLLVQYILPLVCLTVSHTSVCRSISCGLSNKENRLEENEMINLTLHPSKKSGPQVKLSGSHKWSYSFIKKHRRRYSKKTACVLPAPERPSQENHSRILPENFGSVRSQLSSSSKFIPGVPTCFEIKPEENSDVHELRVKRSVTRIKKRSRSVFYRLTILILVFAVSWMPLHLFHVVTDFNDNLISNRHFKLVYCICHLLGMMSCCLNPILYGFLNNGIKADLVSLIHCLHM
How it was run: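 Functional antagonism measured at the human Y5 receptor stably expressed in HEK293 cells, by FLIPR calcium read-out in 384-well format. Results expressed as fpKi. At least two replicates; each determination within 0.3 log units of the mean.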

Cytochrome P450 1A2 = molecular target: T2, Cytochrome P450 1A2 (Homo sapiens, UniProt P05177); assay: Inhibition of CYP1A2; format: ADME
T2 sequence (P05177 whole entry): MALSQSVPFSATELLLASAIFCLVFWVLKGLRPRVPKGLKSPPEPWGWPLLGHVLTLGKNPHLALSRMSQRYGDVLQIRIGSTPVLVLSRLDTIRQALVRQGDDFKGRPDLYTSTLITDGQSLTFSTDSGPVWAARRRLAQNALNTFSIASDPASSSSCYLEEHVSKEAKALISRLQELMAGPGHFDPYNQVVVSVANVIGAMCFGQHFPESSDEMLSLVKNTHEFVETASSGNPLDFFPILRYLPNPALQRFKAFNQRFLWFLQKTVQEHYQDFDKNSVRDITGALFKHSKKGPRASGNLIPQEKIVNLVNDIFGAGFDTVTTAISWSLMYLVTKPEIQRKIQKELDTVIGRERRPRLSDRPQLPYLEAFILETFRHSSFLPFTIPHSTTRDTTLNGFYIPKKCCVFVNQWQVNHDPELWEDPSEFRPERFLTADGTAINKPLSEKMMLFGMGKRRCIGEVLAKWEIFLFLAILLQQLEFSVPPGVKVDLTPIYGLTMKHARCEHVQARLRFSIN

[2] = Oral bioavailability in rat at 1 mg/kg, po by cassette dosing; format: ADME, organism-based; conditions: in vivo
How it was run: (§1)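 Rats dosed at 0.5 mg/kg iv and 1 mg/kg po.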

[3] = Ratio of drug level in brain to blood in rat at 0.5 mg/kg, iv after 1 hr by cassette dosing; format: ADME, organism-based; parameters: dose 0.5 mg/kg, route intravenous; conditions: read-out: BBR
How it was run: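 Rats dosed at 0.5 mg/kg iv; brain and blood levels taken 1 h after iv dosing.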

[4] = molecular target: T3, Neuropeptide Y receptor type 1 (Homo sapiens, UniProt P25929); assay: Antagonist activity at human NPY Y1 receptor expressed in HEK293 cells assessed as inhibition of calcium level by FLIPR assay; format: functional, cell-based
T3 sequence (P25929 whole entry): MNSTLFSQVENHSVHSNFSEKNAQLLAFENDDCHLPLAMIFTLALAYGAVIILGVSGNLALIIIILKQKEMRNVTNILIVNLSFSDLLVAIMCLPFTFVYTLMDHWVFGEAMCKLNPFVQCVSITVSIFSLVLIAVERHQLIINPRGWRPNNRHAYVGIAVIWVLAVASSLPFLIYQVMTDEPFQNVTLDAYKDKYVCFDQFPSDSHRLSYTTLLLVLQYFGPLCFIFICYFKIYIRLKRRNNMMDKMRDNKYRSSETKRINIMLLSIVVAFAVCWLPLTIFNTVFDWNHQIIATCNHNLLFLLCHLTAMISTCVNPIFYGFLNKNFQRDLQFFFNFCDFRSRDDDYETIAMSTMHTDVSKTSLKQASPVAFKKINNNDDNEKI

[5] = molecular target: T4, Neuropeptide Y receptor type 2 (Homo sapiens, UniProt P49146); assay: Antagonist activity at human NPY Y2 receptor expressed in HEK293 cells assessed as inhibition of calcium level by FLIPR assay; format: functional, cell-based
T4 sequence (P49146 whole entry): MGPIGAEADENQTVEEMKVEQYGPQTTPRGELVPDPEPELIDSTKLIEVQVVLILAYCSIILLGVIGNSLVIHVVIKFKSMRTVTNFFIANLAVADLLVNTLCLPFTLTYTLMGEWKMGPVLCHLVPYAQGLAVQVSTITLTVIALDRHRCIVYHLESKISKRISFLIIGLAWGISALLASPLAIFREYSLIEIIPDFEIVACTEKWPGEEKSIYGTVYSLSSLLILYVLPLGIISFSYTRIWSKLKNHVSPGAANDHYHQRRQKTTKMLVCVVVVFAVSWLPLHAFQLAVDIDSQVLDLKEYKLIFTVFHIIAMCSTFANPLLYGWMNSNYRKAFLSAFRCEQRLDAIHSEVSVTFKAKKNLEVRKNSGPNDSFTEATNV

Cytochrome P450 2C9 = Cytochrome P450 2C9 (Homo sapiens, UniProt P11712); assay: Inhibition of CYP2C9; format: ADME
Cytochrome P450 2C19 = Cytochrome P450 2C19 (Homo sapiens, UniProt P33261); assay: Inhibition of CYP2C19; format: ADME
Cytochrome P450 3A4 = Cytochrome P450 3A4 (Homo sapiens, UniProt P08684); assay: Inhibition of CYP3A4; format: ADME
[6] = Blood clearance in rat at 0.5 mg/kg, iv and 1 mg/kg, po by cassette dosing; format: ADME, organism-based; how it was run: as §1
[7] = molecular target: Voltage-gated inwardly rectifying potassium channel KCNH2 (Homo sapiens, UniProt Q12809); assay: Inhibition of human ERG
Rattus norvegicus = assay: Whole blood binding in rat at 0.5 mg/kg, iv and 1 mg/kg, po by equilibrium dialysis assay; format: ADME, organism-based; conditions: in vivo
[8] = Solubility of the compound by high throughput chemiluminescent nitrogen detection method; format: physicochemical

Sequence of Cytochrome P450 2C19 (P33261 whole entry): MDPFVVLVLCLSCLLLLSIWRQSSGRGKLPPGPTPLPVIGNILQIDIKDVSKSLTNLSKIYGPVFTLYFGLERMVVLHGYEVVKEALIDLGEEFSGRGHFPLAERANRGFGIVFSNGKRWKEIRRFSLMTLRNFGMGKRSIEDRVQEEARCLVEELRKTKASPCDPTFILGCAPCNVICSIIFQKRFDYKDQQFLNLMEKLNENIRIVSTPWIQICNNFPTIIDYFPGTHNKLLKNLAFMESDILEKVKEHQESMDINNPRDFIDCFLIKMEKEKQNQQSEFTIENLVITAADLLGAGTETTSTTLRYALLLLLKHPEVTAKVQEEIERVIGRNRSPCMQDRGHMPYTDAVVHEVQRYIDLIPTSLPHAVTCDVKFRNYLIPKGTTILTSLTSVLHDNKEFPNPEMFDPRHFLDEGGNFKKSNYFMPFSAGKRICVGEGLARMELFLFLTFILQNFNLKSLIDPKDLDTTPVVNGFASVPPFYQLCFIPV
Sequence of Cytochrome P450 3A4 (P08684 whole entry): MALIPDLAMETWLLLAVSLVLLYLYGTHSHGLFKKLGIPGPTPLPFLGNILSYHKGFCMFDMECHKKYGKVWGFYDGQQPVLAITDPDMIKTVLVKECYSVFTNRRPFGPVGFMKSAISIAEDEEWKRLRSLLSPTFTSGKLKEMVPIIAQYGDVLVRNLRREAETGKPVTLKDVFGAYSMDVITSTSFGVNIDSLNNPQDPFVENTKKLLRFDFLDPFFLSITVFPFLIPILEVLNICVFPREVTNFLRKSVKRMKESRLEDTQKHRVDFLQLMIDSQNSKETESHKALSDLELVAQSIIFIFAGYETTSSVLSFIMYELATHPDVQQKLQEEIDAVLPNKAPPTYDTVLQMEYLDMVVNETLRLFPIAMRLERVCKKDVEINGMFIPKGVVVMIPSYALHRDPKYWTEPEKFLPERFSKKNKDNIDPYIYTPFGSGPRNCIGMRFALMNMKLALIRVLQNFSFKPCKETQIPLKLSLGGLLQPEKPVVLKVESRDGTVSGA
Sequence of Cytochrome P450 2C9 (P11712 whole entry): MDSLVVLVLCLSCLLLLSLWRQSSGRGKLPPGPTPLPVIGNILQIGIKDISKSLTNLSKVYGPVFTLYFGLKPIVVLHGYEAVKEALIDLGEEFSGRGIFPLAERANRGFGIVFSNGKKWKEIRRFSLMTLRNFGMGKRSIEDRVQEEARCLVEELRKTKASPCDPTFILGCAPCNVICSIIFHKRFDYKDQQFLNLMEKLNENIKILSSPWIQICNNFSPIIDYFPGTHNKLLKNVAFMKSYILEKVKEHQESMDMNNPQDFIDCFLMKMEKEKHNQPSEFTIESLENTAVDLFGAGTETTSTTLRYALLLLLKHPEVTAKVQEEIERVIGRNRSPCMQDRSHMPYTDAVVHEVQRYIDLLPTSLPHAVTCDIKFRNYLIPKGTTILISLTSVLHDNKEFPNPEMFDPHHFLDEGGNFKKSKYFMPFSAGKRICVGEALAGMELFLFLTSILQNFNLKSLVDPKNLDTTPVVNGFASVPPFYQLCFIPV
Sequence of Voltage-gated inwardly rectifying potassium channel KCNH2 (Q12809 whole entry): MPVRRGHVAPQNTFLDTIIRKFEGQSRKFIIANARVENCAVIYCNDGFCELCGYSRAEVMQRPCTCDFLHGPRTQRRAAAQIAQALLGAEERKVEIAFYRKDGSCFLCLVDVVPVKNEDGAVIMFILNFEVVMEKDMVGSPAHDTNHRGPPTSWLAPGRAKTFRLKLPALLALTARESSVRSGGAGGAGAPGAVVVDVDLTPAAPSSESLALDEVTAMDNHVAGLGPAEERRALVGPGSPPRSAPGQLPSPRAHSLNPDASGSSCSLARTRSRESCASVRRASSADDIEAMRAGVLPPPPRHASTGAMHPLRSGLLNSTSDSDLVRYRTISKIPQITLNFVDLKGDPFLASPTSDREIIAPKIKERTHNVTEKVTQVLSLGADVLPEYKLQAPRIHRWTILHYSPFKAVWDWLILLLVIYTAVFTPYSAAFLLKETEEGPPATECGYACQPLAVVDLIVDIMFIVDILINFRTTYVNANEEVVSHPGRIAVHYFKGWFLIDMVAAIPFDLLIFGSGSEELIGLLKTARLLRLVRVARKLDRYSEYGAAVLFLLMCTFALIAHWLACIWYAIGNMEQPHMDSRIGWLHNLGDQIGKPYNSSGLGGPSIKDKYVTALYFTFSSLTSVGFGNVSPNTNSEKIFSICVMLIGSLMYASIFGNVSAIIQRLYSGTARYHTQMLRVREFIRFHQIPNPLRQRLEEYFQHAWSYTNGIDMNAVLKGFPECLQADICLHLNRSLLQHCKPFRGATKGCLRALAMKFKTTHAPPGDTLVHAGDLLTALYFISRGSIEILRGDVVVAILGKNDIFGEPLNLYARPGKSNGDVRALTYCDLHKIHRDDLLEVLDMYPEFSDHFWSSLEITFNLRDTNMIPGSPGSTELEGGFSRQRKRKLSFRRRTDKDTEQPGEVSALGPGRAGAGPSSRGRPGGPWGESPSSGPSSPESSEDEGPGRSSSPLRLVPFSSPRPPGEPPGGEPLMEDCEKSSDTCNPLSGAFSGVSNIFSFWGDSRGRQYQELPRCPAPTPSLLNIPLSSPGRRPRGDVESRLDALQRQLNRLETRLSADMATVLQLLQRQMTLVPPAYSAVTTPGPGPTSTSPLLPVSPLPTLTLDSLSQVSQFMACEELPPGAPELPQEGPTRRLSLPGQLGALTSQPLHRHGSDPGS

Row | Structure (SMILES) | Ki [1] | other results
1 | CC(=O)N1C[C@@H]2[C@H](CNc3nc(-c4ccccn4)cs3)[C@@H]2C1 | 2510 nM | 
2 | FC(F)(F)c1ccc(Nc2nc(-c3ccccn3)cs2)cc1 | 15.8 nM | IC50 (Cytochrome P450 1A2): < 100 nM; bioavailability [2]: 30%; Kp at 1 h [3]: 4.2; Ki [4]: > 31600 nM; Ki [5]: > 31600 nM
3 | O=C(CCc1ccccc1)N1C[C@@H]2[C@@H](CNc3nc(-c4ccccn4)cs3)[C@@H]2C1 | 6.31 nM | 
4 | O=C(c1ccccc1)N1C[C@@H]2[C@H](CNc3nc(-c4ccccn4)cs3)[C@@H]2C1 | 2.51 nM | 
5 | O=C(C1CCOC1)N1C[C@@H]2[C@H](CNc3nc(-c4ccccn4)cs3)[C@@H]2C1 (stereo partly drawn) | 7.94 nM | IC50 (Cytochrome P450 1A2): > 10000 nM; IC50 (Cytochrome P450 2C9): > 10000 nM; IC50 (Cytochrome P450 2C19): > 10000 nM; IC50 (Cytochrome P450 3A4): > 10000 nM; clearance [6]: 98 mL/min/kg; bioavailability [2]: 15%; IC50 [7]: 2000 nM; Kp at 1 h [3]: < 0.5; Activity (Rattus norvegicus): 74%
6 | CC(C(=O)N1C[C@@H]2[C@H](CNc3nc(-c4ccccn4)cs3)[C@@H]2C1)c1ccccc1 (stereo partly drawn) | 0.398 nM | 
7 | O=C(Cc1ccccc1)N1C[C@@H]2[C@@H](CNc3nc(-c4ccccn4)cs3)[C@@H]2C1 | 1 nM | 
8 | Fc1cc(F)cc(CN2C[C@@H]3[C@H](CNc4nc(-c5ccccn5)cs4)[C@@H]3C2)c1 | 0.631 nM | 
9 | c1ccc(CN2C[C@@H]3[C@H](CNc4nc(-c5ccccn5)cs4)[C@@H]3C2)cc1 | 1.58 nM | 
10 | CC(C)CN1C[C@@H]2[C@H](CNc3nc(-c4ccccn4)cs3)[C@@H]2C1 | 3.98 nM | 
11 | O=C(CCc1ccccc1)N1C[C@@H]2[C@H](CNc3nc(-c4ccccn4)cs3)[C@@H]2C1 | 0.631 nM | 
12 | O=C(C1CCCO1)N1C[C@@H]2[C@H](CNc3nc(-c4ccccn4)cs3)[C@@H]2C1 (stereo partly drawn) | 5.01 nM | 
13 | O=C(c1cccc(F)c1)N1C[C@@H]2[C@H](CNc3nc(-c4ccccn4)cs3)[C@@H]2C1 | 1 nM | 
14 | O=C([C@H]1C[C@@H]1c1ccccc1)N1C[C@@H]2[C@H](CNc3nc(-c4ccccn4)cs3)[C@@H]2C1 | 0.794 nM | 
15 | c1ccc(-c2csc(NC[C@H]3[C@@H]4CNC[C@@H]43)n2)nc1 | 1000 nM | 
16 | Cc1cc(C)cc(CN2C[C@@H]3[C@H](CNc4nc(-c5ccccn5)cs4)[C@@H]3C2)c1 | 3.98 nM | 
17 | O=C(c1ccncc1)N1C[C@@H]2[C@H](CNc3nc(-c4ccccn4)cs3)[C@@H]2C1 | 50.1 nM | 
18 | CC(C(=O)N1C[C@@H]2[C@H](CNc3nc(-c4ccccn4)cs3)[C@@H]2C1)C(C)c1ccccc1 (stereo partly drawn) | 5.01 nM | 
19 | CC(C)C(=O)N1C[C@@H]2[C@H](CNc3nc(-c4ccccn4)cs3)[C@@H]2C1 | 2.51 nM | solubility [8]: 120 µg/mL (≈ 350 µM); IC50 (Cytochrome P450 1A2): ≥ 7000 nM; IC50 (Cytochrome P450 2C9): ≥ 7000 nM; IC50 (Cytochrome P450 2C19): ≥ 7000 nM; IC50 (Cytochrome P450 3A4): ≥ 7000 nM; clearance [6]: 137 mL/min/kg; bioavailability [2]: 6%; Kp at 1 h [3]: 0.7
20 | O=C(Cc1ccccc1)N1C[C@@H]2[C@H](CNc3nc(-c4ccccn4)cs3)[C@@H]2C1 | 1 nM | 
21 | O=C(c1ccccc1)N1C[C@@H]2[C@@H](CNc3nc(-c4ccccn4)cs3)[C@@H]2C1 | 12.6 nM | 
22 | O=C(N1C[C@@H]2[C@H](CNc3nc(-c4ccccn4)cs3)[C@@H]2C1)C1(c2ccccc2)CC1 | 0.794 nM | 
23 | O=C(c1cccnc1)N1C[C@@H]2[C@H](CNc3nc(-c4ccccn4)cs3)[C@@H]2C1 | 5.01 nM | 
24 | CC(c1ccccc1)N1C[C@@H]2[C@H](CNc3nc(-c4ccccn4)cs3)[C@@H]2C1 (stereo partly drawn) | 1.26 nM | 
25 | O=C(C1CCOCC1)N1C[C@@H]2[C@H](CNc3nc(-c4ccccn4)cs3)[C@@H]2C1 | 31.6 nM | 
26 | O=C(c1cc(F)cc(F)c1)N1C[C@@H]2[C@H](CNc3nc(-c4ccccn4)cs3)[C@@H]2C1 | 1.58 nM | 
